ChEMBL document CHEMBL1138849, “5-substituted tetrazoles as bioisosteres of carboxylic acids. Bioisosterism and mechanistic studies on glutathione reductase inhibitors as antimalarials” (J Med Chem, 2004)
“And” between values parts separate entries of the source, which are not always exact repeats. Equal values may be shown once.

Assays:
Plasmodium falciparum = assay: Inhibitory concentration against Plasmodium falciparum […]; assay type: functional, organism-based; details: FcB1/Columbia
[1] = biological target: Glutathione reductase (Plasmodium falciparum) (UniProt Q94655); assay: Inhibitory concentration against Plasmodium falciparum glutathione reductase
[2] = biological target: T1, Glutathione reductase, mitochondrial (Homo sapiens, UniProt P00390); assay: Inhibitory concentration against human glutathione reductase
T1 sequence (P00390 whole entry): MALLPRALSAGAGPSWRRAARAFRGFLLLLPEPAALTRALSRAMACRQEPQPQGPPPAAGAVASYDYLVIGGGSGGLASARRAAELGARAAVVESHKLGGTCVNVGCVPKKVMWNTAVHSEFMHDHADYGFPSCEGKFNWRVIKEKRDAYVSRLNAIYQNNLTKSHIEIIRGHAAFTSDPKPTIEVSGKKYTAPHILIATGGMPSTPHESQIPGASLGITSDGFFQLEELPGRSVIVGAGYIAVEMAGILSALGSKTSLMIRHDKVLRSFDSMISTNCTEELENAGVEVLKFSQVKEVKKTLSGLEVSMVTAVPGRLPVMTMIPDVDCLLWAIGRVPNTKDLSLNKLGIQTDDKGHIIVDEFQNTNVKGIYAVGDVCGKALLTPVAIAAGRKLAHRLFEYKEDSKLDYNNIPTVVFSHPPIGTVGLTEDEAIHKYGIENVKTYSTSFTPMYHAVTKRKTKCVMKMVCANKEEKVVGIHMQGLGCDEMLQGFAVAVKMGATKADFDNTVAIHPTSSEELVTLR
Method in brief: (§1)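 Recombinant GR (human or P. falciparum) in 100 mM potassium phosphate pH 7.0, 200 mM KCl, 100 μM NADPH, 1 mM GSSG, with 1% final DMSO. Started with 8 milliunits of enzyme. Initial rates of NADPH oxidation read at 340 nm. […] A second set of standard assays used 200 μM GSSG.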

Glutathione reductase = Glutathione reductase (Plasmodium falciparum 3D7, UniProt O15770); assay: Inhibitory concentration against Plasmodium falciparum glutathione reductase; method in brief: as §1
[3] = biological target: T1, Glutathione reductase, mitochondrial; assay: Inhibitory concentration against human glutathione reductase in the absence of glucose-6-phosphate dehydrogenase (G6PDH); method in brief: as §1
[4] = biological target: T1, Glutathione reductase, mitochondrial; assay: Inhibitory concentration against human glutathione reductase in the presence of 200 uM exogenous NADP
[5] = biological target: T1, Glutathione reductase, mitochondrial; assay: Inhibitory concentration against human glutathione reductase (In presence of NADPH)
[6] = biological target: T1, Glutathione reductase, mitochondrial; assay: Inhibitory concentration against human glutathione reductase (In presence of glutathione disulfide)

Glutathione reductase (Plasmodium falciparum), sequence (Q94655 whole entry, looked up): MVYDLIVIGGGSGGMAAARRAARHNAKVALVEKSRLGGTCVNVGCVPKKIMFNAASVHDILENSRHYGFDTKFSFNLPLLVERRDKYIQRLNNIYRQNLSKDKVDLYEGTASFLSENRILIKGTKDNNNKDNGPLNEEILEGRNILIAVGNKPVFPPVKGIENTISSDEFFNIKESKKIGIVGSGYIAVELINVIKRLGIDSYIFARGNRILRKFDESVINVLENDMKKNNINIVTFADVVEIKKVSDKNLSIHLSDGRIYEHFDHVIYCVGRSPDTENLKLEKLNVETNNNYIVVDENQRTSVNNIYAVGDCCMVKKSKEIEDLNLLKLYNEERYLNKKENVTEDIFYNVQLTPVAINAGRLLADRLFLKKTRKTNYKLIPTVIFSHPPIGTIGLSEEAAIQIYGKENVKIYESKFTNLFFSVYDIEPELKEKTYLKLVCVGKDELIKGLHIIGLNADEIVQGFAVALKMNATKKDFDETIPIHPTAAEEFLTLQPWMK

| IC50 (Plasmodium falciparum) [µM] | IC50 [2] [µM] | IC50 (Glutathione reductase) [µM] | SMILES | further results |
| --- | --- | --- | --- | --- |
| 4 | – | – | CC1=C(CCCCC(=O)O)C(=O)c2ccccc2C1=O | – |
| 3.5 | 3.2 | 4.5 | CC1=C(CCCCCC(=O)O)C(=O)c2ccccc2C1=O | Ki [1]: 3.7 µM; Ki (Glutathione reductase): 3.6 µM; IC50 [3]: 2.7 µM and 1.8 µM; IC50 [4]: 2.7 µM |
| 1.4 | 27 | 10.8 | CC1=C(CCCCc2nnnn2CCC#N)C(=O)c2ccccc2C1=O | – |
| 12.6 | – | – | CC1=C(CCCCCC(=O)OCCN(C)C)C(=O)c2ccccc2C1=O | – |
| 1.8 | – | – | CC1=C(CCCC(=O)NCCC#N)C(=O)c2ccccc2C1=O | – |
| 1 | – | – | CC1=C(CCCCCC(=O)NCCC#N)C(=O)c2ccccc2C1=O | – |
| 1.5 | 22.7 | 57 | CC1=C(CCCCC(=O)NCCC#N)C(=O)c2ccccc2C1=O | – |
| 0.9 | – | – | CC1=C(CCCc2nnnn2CCC#N)C(=O)c2ccccc2C1=O | – |
| 1.1 | – | – | CC1=C(CCCCCc2nnnn2CCC#N)C(=O)c2ccccc2C1=O | – |
| – | – | – | CC1=CC(=O)c2ccccc2C1=O [MENADIONE] | Ki [5]: 16.1 µM; Ki [6]: 12.1 µM |
| – | 16 | 6.4 | CN(C)c1ccc2nc3ccc(=[N+](C)C)cc-3sc2c1 [METHYLENE BLUE ANHYDROUS] | – |
